The values that follow come from ChEMBL document CHEMBL1157206 (Bioorg Med Chem, 2008).

For one assay, the system named is DLD-1. Put plainly: Cytotoxicity against human DLD1 cells by resazurin reduction test. The format is functional, cell-based. In outline: (§1)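 Cells seeded at 5 × 10³ per well and allowed to adhere 16 h. Compounds are made up from DMSO stocks, with DMSO held at 0.5% (v/v) at every concentration, and added as a 4× solution in MEM. Continuous exposure lasts 48 h. Resazurin at 25 µg/mL in MEM without serum or phenol red is then given for 1 h at 37 °C, 5% CO₂. Fluorescence is read at ex 530/em 590 nm. IC50 comes from the blank-subtracted concentration–response curve, expressed as percent of control wells.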
In general terms: The colour change of resazurin is a common sign of viable cells or microbes.

Assay [1] in a line: Cytotoxicity against human primary fibroblasts by resazurin reduction test. The format is cell-based. The conditions noted are these: Fibroblast. In short, it runs like this: as §1
For the next assay, the system named is MCF7. Put plainly: Cytotoxicity against human MCF7 cells by resazurin reduction test. Type of assay: functional, cell-based. In short, it runs like this:
as §1

Assay [2] is described as follows: Cytotoxicity against human M4Beu cells by resazurin reduction test. The format is functional, cell-based. In short, it runs like this:
as §1

For a further assay, the system named is PA-1. The assay can be described thus: Cytotoxicity against human PA1 cells by resazurin reduction test. Type of assay: functional, cell-based. In outline:
as §1

Assay [3] relates to L929. The assay can be described thus: Growth inhibition in mouse L929 cells after 48 hrs. The arrangement: concentration or dose not given beside the values. Type of assay: functional.
Assay [4] concerns L929. Put plainly: Effect on oxidative stress in mouse L929 cells assessed as glutathione depletion at 6.25 uM after 4 hrs. The format is functional. In outline:
(§2)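 L929 cells seeded at 5 × 10³ per well and grown 48 h to about 90% confluence. Treatment runs in HBSS/15 mM Hepes pH 7.4 for 4 h at 37 °C. Cells are then washed and incubated 15 min with 7.5 µM monochlorobimane before the fluorescence read. Depletion counts as significant below 80% of control. Positive control is 100 µM diethylmaleate.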

In assay [5] the test system is L929. The assay can be described thus: Effect on oxidative stress in mouse L929 cells assessed as ROS production at 6.25 uM after 4 hrs by 2',7'-dichlorofluorescein-diacetate assay. The format is functional. In short, it runs like this: (§3)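 L929 cells seeded at 5 × 10³ per well and grown 48 h to about 90% confluence. Cells are loaded with 20 µM DCFH-DA in HBSS/15 mM Hepes pH 7.4 for 1 h at 37 °C, washed, then treated in the same buffer at 37 °C. Fluorescence is read after 4 h at 485/530 nm and expressed as percent of control. Above 150% counts as significant; 100 µM tert-butyl hydroperoxide serves as positive control.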

Another assay concerns A549. The assay can be described thus: Cytotoxicity against human A549 cells by resazurin reduction test. Type of assay: functional, cell-based. In short, it runs like this: as §1
Another assay has as its system PC-3. Put plainly: Cytotoxicity against human PC3 cells by resazurin reduction test. The format is functional, cell-based. In outline:
as §1

Assay [6] relates to L929. The assay can be described thus: Effect on oxidative stress in mouse L929 cells assessed as ROS production at 12.5 uM after 4 hrs by 2',7'-dichlorofluorescein-diacetate assay. Type of assay: functional. In outline: as §3
For assay [7], the system named is L929. The assay can be described thus: Effect on oxidative stress in mouse L929 cells assessed as cytolysis at 50 uM after 4 hrs by calcein-AM assay. The format is functional. In short, it runs like this:
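L929 cells seeded at 5 × 10³ per well and grown 48 h to about 90% confluence. Cells are washed with HBSS/Hepes, then exposed 4 h at 37 °C in complete medium with 0.5% DMSO vehicle, in triplicate. Tween 80 is the lysis control. Detached cells are checked by microscopy, then 4 µM calcein-AM is added for 1 h and read at ex 485/em 530 nm. Percent intact cells = (sample − 100%-lysis background)/(vehicle − background) × 100.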

For assay [8], the system named is L929. Put plainly: Effect on oxidative stress in mouse L929 cells assessed as glutathione depletion at 50 uM after 4 hrs. Type of assay: functional. In outline:
as §2

Assay [9] relates to L929. Put plainly: Effect on oxidative stress in mouse L929 cells assessed as ROS production at 25 uM after 4 hrs by 2',7'-dichlorofluorescein-diacetate assay. Type of assay: functional. In short, it runs like this:
as §3

The term IC50 denotes the concentration at which inhibition is half-maximal.

As to `O=C(O)CCCc1ccc(N(CCCl)CCCl)cc1` [CHLORAMBUCIL], the IC50 in the assay on DLD-1 is 47 µM; in assay [1], 99 µM; in the assay on MCF7, above 100 µM; in [2], above 100 µM; with PA-1 it was 2.8 µM; in the assay on A549, 43 µM. Also, the “inhibition (INH)” value in the assay with L929 [3] stood at 30%. Further, the Activity entry was “<=80%” with L929 [4] and “>=150%” in the assay with L929 [5].
`CC(=O)OC[C@H]1O[C@@H](NC(=O)CCCc2ccc(N(CCCl)CCCl)cc2)[C@H](F)[C@@H](OC(C)=O)[C@@H]1OC(C)=O`: the IC50 in the assay with DLD-1 worked out at 7.1 µM; in assay [1], 11 µM; with MCF7, 27 µM; in [2], 27 µM; with PA-1, 1.3 µM; with PC-3, 4.4 µM. For the same molecule, the IC50 with A549 came to 5.4 µM.
For `CC(=O)OC[C@H]1O[C@@H](NC(=O)NCCCc2ccc(N(CCCl)CCCl)cc2)[C@H](F)[C@@H](OC(C)=O)[C@@H]1OC(C)=O`, the IC50 in the assay with DLD-1 worked out at 7 µM; in assay [1], 13 µM; in the assay on MCF7, 26.4 µM; in assay [2] it was 27 µM; in the assay on PA-1, 0.6 µM; in the assay on PC-3 it was 4 µM. In the assay with A549, this molecule showed an IC50 of 8 µM. Further, the “inhibition (INH)” value in the assay with L929 [3] is 40%. Moreover, the Activity entry with L929 [6] is reported as “>=150%”.
Regarding `CC(=O)OC[C@H]1O[C@@H](NC(=O)c2ccc(NC(=O)CCCc3ccc(N(CCCl)CCCl)cc3)cc2)[C@H](F)[C@@H](OC(C)=O)[C@@H]1OC(C)=O`, the IC50 came to 3 µM with DLD-1; 4 µM in [1]; 5 µM with MCF7; 7 µM in [2]; 0.3 µM with PA-1; 1.4 µM in the assay on PC-3. The molecule further gave an IC50 with A549 of 2.7 µM. Besides, the Activity result with L929 [7] and in the assay on L929 [8] was “<=80%” throughout. In addition, the “inhibition (INH)” value in the assay on L929 [3] is on record as 50%.
In the case of `CC(=O)OC[C@H]1O[C@@H](NC(=O)CCNC(=O)CCCc2ccc(N(CCCl)CCCl)cc2)[C@H](F)[C@@H](OC(C)=O)[C@@H]1OC(C)=O`, the IC50 in the assay on DLD-1 turned out to be 11 µM; in assay [1], 7 µM; in the assay with MCF7, 13 µM; in assay [2], 15 µM; in the assay with PA-1, 0.24 µM; in the assay with PC-3 it was 3.7 µM. Besides, the half-inhibitory concentration (IC50) with A549 is 9.2 µM. Moreover, in the assay with L929 [3], the “inhibition (INH)” value came to 50%. Also, in the assay with L929 [8], the Activity entry is recorded as “<=80%”.
In the case of `CC(=O)OC[C@H]1O[C@@H](NC(=O)CCCNC(=O)CCCc2ccc(N(CCCl)CCCl)cc2)[C@H](F)[C@@H](OC(C)=O)[C@@H]1OC(C)=O`, the IC50 with DLD-1 worked out at 9 µM; in [1], 4.1 µM; with MCF7 it was 12 µM; in assay [2] it was 9 µM; with PA-1 it was 0.27 µM; with PC-3, 3 µM. Besides, the IC50 in the assay with A549 worked out at 13 µM. Further, in the assay on L929 [3], the “inhibition (INH)” value was 50%. Also, the Activity entry in the assay on L929 [5] is on record as “>=150%”.
For `CC(=O)OC[C@H]1O[C@@H](NC(=O)CNC(=O)CCCc2ccc(N(CCCl)CCCl)cc2)[C@H](F)[C@@H](OC(C)=O)[C@@H]1OC(C)=O`, the IC50 is 4 µM with DLD-1; 4.1 µM in assay [1]; 8 µM with MCF7; 6.8 µM in assay [2]; 1 µM with PA-1; 10 µM with PC-3. Further, in the assay with A549, inhibition was half-maximal at 5 µM (IC50). Further, the “inhibition (INH)” value in the assay with L929 [3] amounted to 70%. The Activity result in the assay with L929 [9] is given as “>=150%”.
Turning to `CC(=O)OC[C@H]1O[C@@H](Oc2ccc(NC(=O)CCCc3ccc(N(CCCl)CCCl)cc3)cc2)[C@H](F)[C@@H](OC(C)=O)[C@@H]1OC(C)=O`, the IC50 in the assay with DLD-1 was 10 µM; in assay [1], above 50 µM; in the assay on MCF7, 26 µM; in [2] it was above 50 µM; in the assay on PA-1, 0.76 µM; with PC-3, 11 µM. The half-maximal inhibitory concentration (IC50) with A549 was 1.9 µM. Further, the Activity result in the assay with L929 [4] is recorded as “<=80%”.
Turning to `CC(=O)OC[C@H]1O[C@@H](Oc2ccc(NC(=O)CNC(=O)CCCc3ccc(N(CCCl)CCCl)cc3)cc2)[C@H](F)[C@@H](OC(C)=O)[C@@H]1OC(C)=O`, the IC50 turned out to be 6 µM in the assay with DLD-1; 16 µM in assay [1]; 14 µM in the assay with MCF7; 14 µM in [2]; 1.6 µM in the assay on PA-1; 8 µM in the assay with PC-3. In the assay on A549, this molecule displayed an IC50 of 10 µM. In addition, the “inhibition (INH)” value in the assay on L929 [3] was found to be 40%.
